We go through two compounds from ChEMBL document CHEMBL3352043, “Discovery of small-molecule inhibitors selectively targeting the DNA-binding domain of the human androgen receptor” (J Med Chem, 2014).

Experiment [1] deals with T1, Androgen receptor (Homo sapiens, UniProt P10275).
T1 sequence (P10275 whole entry): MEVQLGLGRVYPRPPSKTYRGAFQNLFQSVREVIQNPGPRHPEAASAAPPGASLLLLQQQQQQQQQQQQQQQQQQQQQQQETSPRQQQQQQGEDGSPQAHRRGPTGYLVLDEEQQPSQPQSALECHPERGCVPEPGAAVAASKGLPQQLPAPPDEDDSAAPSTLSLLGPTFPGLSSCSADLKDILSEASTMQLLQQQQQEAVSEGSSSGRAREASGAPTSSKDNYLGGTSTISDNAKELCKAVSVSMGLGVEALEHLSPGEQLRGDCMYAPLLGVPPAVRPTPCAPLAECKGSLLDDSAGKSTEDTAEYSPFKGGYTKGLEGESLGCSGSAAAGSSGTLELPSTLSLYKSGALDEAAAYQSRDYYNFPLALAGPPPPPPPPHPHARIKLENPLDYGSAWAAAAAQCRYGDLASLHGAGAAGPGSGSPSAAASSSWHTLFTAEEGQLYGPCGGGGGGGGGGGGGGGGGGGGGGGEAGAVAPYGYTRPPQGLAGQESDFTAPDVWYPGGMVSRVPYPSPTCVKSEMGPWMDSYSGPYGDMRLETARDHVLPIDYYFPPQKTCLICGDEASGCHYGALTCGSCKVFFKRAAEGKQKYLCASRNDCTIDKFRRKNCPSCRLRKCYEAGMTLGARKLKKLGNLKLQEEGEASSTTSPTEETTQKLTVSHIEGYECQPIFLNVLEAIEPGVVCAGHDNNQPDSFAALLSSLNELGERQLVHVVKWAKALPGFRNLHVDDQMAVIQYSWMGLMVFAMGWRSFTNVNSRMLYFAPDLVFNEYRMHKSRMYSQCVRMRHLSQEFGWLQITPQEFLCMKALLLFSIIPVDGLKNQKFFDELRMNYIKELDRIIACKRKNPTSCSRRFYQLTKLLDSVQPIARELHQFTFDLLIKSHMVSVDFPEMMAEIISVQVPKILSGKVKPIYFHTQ
The experiment can be described thus: Inhibition of androgen receptor in human LNCaP cells assessed as inhibition of prostate-specific antigen secretion into media after 3 days. The format is cell-based.

Experiment [2] has as its target T2, Androgen receptor (Homo sapiens) (UniProt P10275).
T2 sequence (whole entry): T1 sequence (P10275 whole entry)
The experiment can be described thus: Displacement of androgen from androgen receptor (unknown origin) by Polarscreen competitor green assay.

Experiment [3] relates to T3, Androgen receptor (Homo sapiens), P10275 [Y594D].
T3 sequence (whole entry): T1 sequence (P10275 whole entry) with Y594D
In words: Inhibition of human androgen receptor Y594D mutant expressed in human PC3 cells assessed as inhibition of transcription activity after 24 hrs by luciferase reporter gene assay. Particulars: PC-3. The format is cell-based. The gist of the method:
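PC3 cells were starved 5 days in RPMI 1640 with 5% charcoal-stripped serum and seeded at 5000 cells/well. After 24 h they were cotransfected with AR-V7 or hAR mutant plasmid plus 50 ng ARR3tk-luciferase. At 48 h post-transfection, compounds were added for 24 h with 0.1 nM R1881. Luminescence was read from passive-lysis-buffer lysates; mutant tests used 10 μM.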
Background: A reporter such as luciferase makes a cellular process visible.

Experiment [4] concerns the target T4, Estrogen receptor (Homo sapiens) (UniProt P03372).
T4 sequence (whole entry): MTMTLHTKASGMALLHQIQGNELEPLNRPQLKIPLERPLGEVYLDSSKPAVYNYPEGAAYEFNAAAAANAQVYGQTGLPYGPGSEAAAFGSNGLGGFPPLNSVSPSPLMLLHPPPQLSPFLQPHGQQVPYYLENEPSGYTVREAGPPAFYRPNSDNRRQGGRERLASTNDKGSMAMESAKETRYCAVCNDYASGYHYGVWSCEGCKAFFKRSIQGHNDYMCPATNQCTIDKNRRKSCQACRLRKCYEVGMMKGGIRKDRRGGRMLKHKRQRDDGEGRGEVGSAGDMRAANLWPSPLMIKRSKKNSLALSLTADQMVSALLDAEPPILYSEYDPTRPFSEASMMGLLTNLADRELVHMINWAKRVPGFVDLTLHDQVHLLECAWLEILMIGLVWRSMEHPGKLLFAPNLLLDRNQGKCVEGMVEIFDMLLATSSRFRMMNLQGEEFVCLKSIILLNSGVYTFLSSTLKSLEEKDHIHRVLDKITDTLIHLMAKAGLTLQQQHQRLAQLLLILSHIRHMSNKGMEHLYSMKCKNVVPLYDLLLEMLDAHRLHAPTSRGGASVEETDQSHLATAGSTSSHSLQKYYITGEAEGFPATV
In words: Inhibition of ERalpha (unknown origin) transcriptional activity at […]. A digest of the protocol: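 MCF-7 cells stably carrying an ERE-luciferase reporter were stimulated with 1 nM estradiol and treated with compound. Luciferase luminescence was read from passive-lysis-buffer lysates.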

In experiment [5] the target is T1, Androgen receptor. In words: Inhibition of androgen receptor transcriptional activity in human LNCaP cells after 3 days by eGFP assay. The format is cell-based.

The structures appear in SMILES notation. Changes are numbered by the printed parent chain. Activity calls are given as the source filed them. No cut-off for these calls is given here.

In the case of `Brc1ncn(-c2csc(N3CCOCC3)n2)c1Br`, the values for the concentration for half-maximal inhibition (IC50) on Androgen receptor [1] and on Androgen receptor [5] were 170 nM and 120 nM, respectively. Besides, the inhibition entry in experiment [2], in experiment [3] and in experiment [4] was “inactive” each time.
For the compound `c1ccc(-c2csc(N3CCOCC3)n2)cc1`, the half-maximal inhibitory concentration (IC50) (commonly the concentration at which inhibition is half-maximal) on Androgen receptor [1] was found to be 280 nM; against Androgen receptor [5], 330 nM. The outcome in experiment [2] was inactive. The inhibition entry in experiment [3] and in experiment [4] was “inactive” each time.
